ChEMBL document CHEMBL3797186, “Single Residue Substitutions That Confer Voltage-Gated Sodium Ion Channel Subtype Selectivity in the NaV1.7 Inhibitory Peptide GpTx-1” (J Med Chem, 2016)
Positions of bridges follow the written chain, without caps; N, C: chain ends. Non-standard residues stand in square brackets, D forms with d. Residues, ends and D or L forms follow the SMILES beside them. 1Nal = N[C@@H](Cc1cccc2ccccc12)C(=O)O

Legend:
[1] = biological target: Sodium channel protein type 5 subunit alpha (Homo sapiens, UniProt Q14524); experiment: Inhibition of human Nav1.5 expressed in HEK293 cells assessed as inward peak current by ion-works quattro patch clamp electrophysiology method; format: cell-based
Outline: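 Stable HEK293 line expressing human NaV1.5, recorded by population patch clamp on the IonWorks Quattro.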

[2] = biological target: Sodium channel protein type 9 subunit alpha (Homo sapiens, UniProt Q15858); experiment: Inhibition of human Nav1.7 expressed in HEK293 cells assessed as inward peak current by ion-works quattro patch clamp electrophysiology method; format: cell-based
Sequence of Sodium channel protein type 9 subunit alpha (Q15858 whole entry): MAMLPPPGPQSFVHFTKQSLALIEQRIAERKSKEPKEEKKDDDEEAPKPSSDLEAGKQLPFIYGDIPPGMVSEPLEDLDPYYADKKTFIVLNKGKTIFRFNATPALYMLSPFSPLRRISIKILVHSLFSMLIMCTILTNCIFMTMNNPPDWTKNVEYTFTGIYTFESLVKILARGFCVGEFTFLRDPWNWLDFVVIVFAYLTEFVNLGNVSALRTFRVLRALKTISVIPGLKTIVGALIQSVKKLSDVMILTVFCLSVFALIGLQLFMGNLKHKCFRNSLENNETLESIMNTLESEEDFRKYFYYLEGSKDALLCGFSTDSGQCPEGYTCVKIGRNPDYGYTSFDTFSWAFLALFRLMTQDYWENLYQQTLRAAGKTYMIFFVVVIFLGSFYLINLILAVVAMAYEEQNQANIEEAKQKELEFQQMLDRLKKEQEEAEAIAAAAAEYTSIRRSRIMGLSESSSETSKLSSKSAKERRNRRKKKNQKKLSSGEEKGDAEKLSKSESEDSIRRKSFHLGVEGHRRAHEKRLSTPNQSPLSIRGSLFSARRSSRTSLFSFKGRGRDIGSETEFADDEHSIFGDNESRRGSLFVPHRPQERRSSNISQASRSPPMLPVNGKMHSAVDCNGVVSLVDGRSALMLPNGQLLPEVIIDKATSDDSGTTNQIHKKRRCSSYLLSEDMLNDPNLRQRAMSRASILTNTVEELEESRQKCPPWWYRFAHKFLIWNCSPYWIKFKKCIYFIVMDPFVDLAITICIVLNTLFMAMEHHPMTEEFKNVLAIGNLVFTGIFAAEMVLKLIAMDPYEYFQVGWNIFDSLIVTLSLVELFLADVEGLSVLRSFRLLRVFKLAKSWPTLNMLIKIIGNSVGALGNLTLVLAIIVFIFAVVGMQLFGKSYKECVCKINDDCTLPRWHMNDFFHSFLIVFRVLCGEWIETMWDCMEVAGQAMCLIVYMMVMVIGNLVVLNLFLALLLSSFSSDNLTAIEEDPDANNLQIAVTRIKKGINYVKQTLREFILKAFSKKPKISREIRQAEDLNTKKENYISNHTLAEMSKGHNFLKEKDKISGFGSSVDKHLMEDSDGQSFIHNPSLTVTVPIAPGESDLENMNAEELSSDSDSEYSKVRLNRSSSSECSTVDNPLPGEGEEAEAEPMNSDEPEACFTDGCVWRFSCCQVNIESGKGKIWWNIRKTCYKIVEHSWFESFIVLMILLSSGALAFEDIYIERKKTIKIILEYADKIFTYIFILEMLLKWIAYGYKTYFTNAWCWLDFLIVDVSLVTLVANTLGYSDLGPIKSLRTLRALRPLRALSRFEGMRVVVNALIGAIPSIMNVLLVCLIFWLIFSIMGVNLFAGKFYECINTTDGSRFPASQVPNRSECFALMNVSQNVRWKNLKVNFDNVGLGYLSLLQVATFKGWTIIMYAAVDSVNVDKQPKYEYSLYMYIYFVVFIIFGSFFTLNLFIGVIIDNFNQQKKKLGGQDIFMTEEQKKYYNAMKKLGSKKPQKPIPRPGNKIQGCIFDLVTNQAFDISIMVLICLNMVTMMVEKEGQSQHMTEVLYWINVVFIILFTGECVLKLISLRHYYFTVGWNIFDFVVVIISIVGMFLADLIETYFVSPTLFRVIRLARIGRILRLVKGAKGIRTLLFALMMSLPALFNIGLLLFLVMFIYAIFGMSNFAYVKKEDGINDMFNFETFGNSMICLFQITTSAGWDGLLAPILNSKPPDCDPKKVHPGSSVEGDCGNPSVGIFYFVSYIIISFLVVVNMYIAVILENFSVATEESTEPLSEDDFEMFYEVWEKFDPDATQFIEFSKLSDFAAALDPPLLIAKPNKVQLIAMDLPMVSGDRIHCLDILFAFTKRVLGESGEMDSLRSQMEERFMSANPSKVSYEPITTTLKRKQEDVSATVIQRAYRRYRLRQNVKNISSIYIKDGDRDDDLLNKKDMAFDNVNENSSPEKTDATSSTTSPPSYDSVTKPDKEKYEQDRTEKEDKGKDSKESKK

Sequence of Sodium channel protein type 5 subunit alpha (Q14524 whole entry): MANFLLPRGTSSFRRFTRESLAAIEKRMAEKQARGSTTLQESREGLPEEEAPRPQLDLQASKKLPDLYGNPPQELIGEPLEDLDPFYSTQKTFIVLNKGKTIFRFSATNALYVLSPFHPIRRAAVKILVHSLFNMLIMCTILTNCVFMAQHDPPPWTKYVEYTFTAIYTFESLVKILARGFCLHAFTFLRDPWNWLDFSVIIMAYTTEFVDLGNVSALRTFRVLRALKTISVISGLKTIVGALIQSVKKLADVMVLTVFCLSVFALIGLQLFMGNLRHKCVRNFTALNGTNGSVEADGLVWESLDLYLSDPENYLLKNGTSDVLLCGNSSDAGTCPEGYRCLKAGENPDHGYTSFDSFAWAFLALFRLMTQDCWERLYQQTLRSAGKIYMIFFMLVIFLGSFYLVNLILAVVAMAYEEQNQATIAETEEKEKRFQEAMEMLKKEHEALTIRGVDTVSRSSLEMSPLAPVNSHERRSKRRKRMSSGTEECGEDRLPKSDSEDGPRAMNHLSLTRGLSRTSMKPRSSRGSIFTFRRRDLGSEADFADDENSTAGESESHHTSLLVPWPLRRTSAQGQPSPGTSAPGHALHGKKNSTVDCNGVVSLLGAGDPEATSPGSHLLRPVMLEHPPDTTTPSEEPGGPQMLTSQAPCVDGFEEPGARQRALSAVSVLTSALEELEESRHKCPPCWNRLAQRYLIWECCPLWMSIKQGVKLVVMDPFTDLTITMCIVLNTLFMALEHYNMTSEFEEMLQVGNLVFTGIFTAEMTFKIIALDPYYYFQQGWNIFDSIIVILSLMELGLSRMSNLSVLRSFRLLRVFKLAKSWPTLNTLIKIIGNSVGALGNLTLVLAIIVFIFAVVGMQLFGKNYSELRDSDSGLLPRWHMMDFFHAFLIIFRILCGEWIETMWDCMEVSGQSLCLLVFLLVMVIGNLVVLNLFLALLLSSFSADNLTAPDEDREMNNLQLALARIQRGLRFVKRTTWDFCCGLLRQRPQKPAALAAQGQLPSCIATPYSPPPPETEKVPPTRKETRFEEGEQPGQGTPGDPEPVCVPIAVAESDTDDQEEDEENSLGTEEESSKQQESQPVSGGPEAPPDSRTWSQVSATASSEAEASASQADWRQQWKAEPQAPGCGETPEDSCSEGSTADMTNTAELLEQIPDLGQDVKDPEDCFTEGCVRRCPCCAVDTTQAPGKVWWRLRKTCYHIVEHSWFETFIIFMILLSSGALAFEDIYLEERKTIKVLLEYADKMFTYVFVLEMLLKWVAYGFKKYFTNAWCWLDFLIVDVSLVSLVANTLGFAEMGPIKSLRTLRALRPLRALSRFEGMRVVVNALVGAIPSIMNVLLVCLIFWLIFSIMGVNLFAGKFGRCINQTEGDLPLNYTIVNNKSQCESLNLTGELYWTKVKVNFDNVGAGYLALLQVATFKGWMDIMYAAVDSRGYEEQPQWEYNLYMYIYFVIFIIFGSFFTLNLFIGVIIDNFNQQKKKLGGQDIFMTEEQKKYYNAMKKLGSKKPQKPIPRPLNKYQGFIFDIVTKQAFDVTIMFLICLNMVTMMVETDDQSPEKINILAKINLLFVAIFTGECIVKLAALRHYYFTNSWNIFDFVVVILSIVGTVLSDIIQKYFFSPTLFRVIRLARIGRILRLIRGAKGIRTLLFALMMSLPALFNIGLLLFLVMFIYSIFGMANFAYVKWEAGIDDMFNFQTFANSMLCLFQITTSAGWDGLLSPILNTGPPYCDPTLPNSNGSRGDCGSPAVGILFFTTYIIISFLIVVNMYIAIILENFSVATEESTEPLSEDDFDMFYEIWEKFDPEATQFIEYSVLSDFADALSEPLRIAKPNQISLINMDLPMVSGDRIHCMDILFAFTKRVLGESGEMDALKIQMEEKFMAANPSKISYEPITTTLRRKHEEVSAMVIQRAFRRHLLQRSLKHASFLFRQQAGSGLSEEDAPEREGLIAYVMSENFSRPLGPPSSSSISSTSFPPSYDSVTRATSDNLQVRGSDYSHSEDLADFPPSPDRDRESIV

SMILES	IC50 [1]	IC50 [2]
CC[C@H](C)[C@@H]1NC(=O)[C@@H]2CSSC[C@@H]3NC(=O)[C@H](C(C)C)NC(=O)[C@H](CC(C)C)NC(=O)[C@H](CC(N)=O)NC(=O)[C@@H]4CCCN4C(=O)[C@H](CCCNC(=N)N)NC(=O)[C@H](CSSC[C@H](NC(=O)[C@@H](N)CC(=O)O)C(=O)N[C@@H](CC(C)C)C(=O)NCC(=O)N[C@@H](Cc4ccccc4)C(=O)N[C@@H](CCSC)C(=O)N[C@@H](CCCNC(=N)N)C(=O)N[C@@H](CCCCN)C(=O)N2)NC(=O)[C@H](CSSC[C@@H](C(=O)N[C@@H](CCCCN)C(=O)N[C@@H](Cc2ccc(O)cc2)C(=O)N[C@H](C(=O)N[C@@H](CCCCN)C(N)=O)C(C)C)NC(=O)[C@H](Cc2c[nH]c4ccccc24)NC(=O)[C@H](CCCCN)NC(=O)[C@H](Cc2cnc[nH]2)NC(=O)[C@H]([C@@H](C)O)NC(=O)[C@H](CCCNC(=N)N)NC(=O)[C@H](CO)NC3=O)NC(=O)[C@H](CCCCN)NC(=O)[C@H](CC(=O)O)NC(=O)[C@H](CC(N)=O)NC(=O)[C@H](CC(=O)O)NC(=O)[C@@H]2CCCN2C1=O (H-DCLGFMRKCIPDNDKCCRPNLVCSRTHKWCKYVK-NH2; disulfide 2-17, 9-23, 16-30)	> 5000 nM	> 5000 nM
CC[C@H](C)[C@@H]1NC(=O)[C@@H]2CSSC[C@@H]3NC(=O)[C@H](C(C)C)NC(=O)[C@H](CC(C)C)NC(=O)[C@H](CC(N)=O)NC(=O)[C@@H]4CCCN4C(=O)[C@H](CCCNC(=N)N)NC(=O)[C@H](CSSC[C@H](NC(=O)[C@@H](N)CC(=O)O)C(=O)N[C@@H](CC(C)C)C(=O)NCC(=O)N[C@@H](Cc4ccccc4)C(=O)N[C@@H](CCSC)C(=O)N[C@@H](CCCNC(=N)N)C(=O)N[C@@H](CCCCN)C(=O)N2)NC(=O)[C@H](CSSC[C@@H](C(=O)N[C@@H](CCCCN)C(=O)N[C@@H](Cc2ccc(O)cc2)C(=O)N[C@H](C(=O)N[C@@H](Cc2ccccc2)C(N)=O)C(C)C)NC(=O)[C@H](Cc2c[nH]c4ccccc24)NC(=O)[C@H](CCCCN)NC(=O)[C@H](Cc2cnc[nH]2)NC(=O)[C@H](CCCCN)NC(=O)[C@H](CCCNC(=N)N)NC(=O)[C@H](CO)NC3=O)NC(=O)[C@H](CCCCN)NC(=O)[C@H](CC(=O)O)NC(=O)[C@H](CC(N)=O)NC(=O)[C@H](CC(=O)O)NC(=O)[C@@H]2CCCN2C1=O (H-DCLGFMRKCIPDNDKCCRPNLVCSRKHKWCKYVF-NH2; disulfide 2-17, 9-23, 16-30)	> 5000 nM	40 nM
CSCC[C@@H]1NC(=O)[C@H](Cc2ccccc2)NC(=O)CNC(=O)[C@H](CC(C)C)NC(=O)[C@@H](NC(=O)[C@@H](N)CC(=O)O)CSSC[C@@H]2NC(=O)[C@@H]3CSSC[C@@H](C(=O)N[C@@H](CCCCN)C(=O)N[C@@H](Cc4ccc(O)cc4)C(=O)N[C@H](C(=O)N[C@@H](Cc4ccccc4)C(N)=O)C(C)C)NC(=O)[C@H](Cc4c[nH]c5ccccc45)NC(=O)[C@H](CCCCN)NC(=O)[C@H](Cc4cnc[nH]4)NC(=O)[C@H]([C@@H](C)O)NC(=O)[C@H](CCCNC(=N)N)NC(=O)[C@H](CO)NC(=O)[C@H](CSSC[C@H](NC(=O)[C@H](CCCCN)NC(=O)[C@H](CCCNC(=N)N)NC1=O)C(=O)N[C@@H](CC(C)C)C(=O)N1CCC[C@H]1C(=O)N[C@@H](CC(=O)O)C(=O)N[C@@H](CC(N)=O)C(=O)N[C@@H](CC(=O)O)C(=O)N[C@@H](CCCCN)C(=O)N3)NC(=O)[C@H](C(C)C)NC(=O)[C@H](CC(C)C)NC(=O)[C@H](CC(N)=O)NC(=O)[C@@H]1CCCN1C(=O)[C@H](CCCNC(=N)N)NC2=O (H-DCLGFMRKCLPDNDKCCRPNLVCSRTHKWCKYVF-NH2; disulfide 2-17, 9-23, 16-30)	> 5000 nM	140 nM
CC[C@H](C)[C@@H]1NC(=O)[C@@H]2CSSC[C@@H]3NC(=O)[C@H](C(C)C)NC(=O)[C@H](Cc4cccc5ccccc45)NC(=O)[C@H](CC(N)=O)NC(=O)[C@@H]4CCCN4C(=O)[C@H](CCCNC(=N)N)NC(=O)[C@H](CSSC[C@H](NC(=O)[C@@H](N)CC(=O)O)C(=O)N[C@@H](CC(C)C)C(=O)NCC(=O)N[C@@H](Cc4ccccc4)C(=O)N[C@@H](CCSC)C(=O)N[C@@H](CCCNC(=N)N)C(=O)N[C@@H](CCCCN)C(=O)N2)NC(=O)[C@H](CSSC[C@@H](C(=O)N[C@@H](CCCCN)C(=O)N[C@@H](Cc2ccc(O)cc2)C(=O)N[C@H](C(=O)N[C@@H](Cc2ccccc2)C(N)=O)C(C)C)NC(=O)[C@H](Cc2c[nH]c4ccccc24)NC(=O)[C@H](CCCCN)NC(=O)[C@H](Cc2c[nH]cn2)NC(=O)[C@H]([C@@H](C)O)NC(=O)[C@H](CCCNC(=N)N)NC(=O)[C@H](CO)NC3=O)NC(=O)[C@H](CCCCN)NC(=O)[C@H](CC(=O)O)NC(=O)[C@H](CC(N)=O)NC(=O)[C@H](CC(=O)O)NC(=O)[C@@H]2CCCN2C1=O (H-DCLGFMRKCIPDNDKCCRPN[1Nal]VCSRTHKWCKYVF-NH2; disulfide 2-17, 9-23, 16-30)	> 5000 nM	90 nM
CC[C@H](C)[C@@H]1NC(=O)[C@@H]2CSSC[C@@H]3NC(=O)[C@H](C(C)C)NC(=O)[C@H](CC(C)C)NC(=O)[C@H](CCC(=O)O)NC(=O)[C@@H]4CCCN4C(=O)[C@H](CCCNC(=N)N)NC(=O)[C@H](CSSC[C@H](NC(=O)[C@@H](N)CC(=O)O)C(=O)N[C@@H](CC(C)C)C(=O)NCC(=O)N[C@@H](Cc4ccccc4)C(=O)N[C@@H](CCSC)C(=O)N[C@@H](CCCNC(=N)N)C(=O)N[C@@H](CCCCN)C(=O)N2)NC(=O)[C@H](CSSC[C@@H](C(=O)N[C@@H](CCCCN)C(=O)N[C@@H](Cc2ccc(O)cc2)C(=O)N[C@H](C(=O)N[C@@H](Cc2ccccc2)C(N)=O)C(C)C)NC(=O)[C@H](Cc2c[nH]c4ccccc24)NC(=O)[C@H](CCCCN)NC(=O)[C@H](Cc2cnc[nH]2)NC(=O)[C@H]([C@@H](C)O)NC(=O)[C@H](CCCNC(=N)N)NC(=O)[C@H](CO)NC3=O)NC(=O)[C@H](CCCCN)NC(=O)[C@H](CC(=O)O)NC(=O)[C@H](CC(N)=O)NC(=O)[C@H](CC(=O)O)NC(=O)[C@@H]2CCCN2C1=O (H-DCLGFMRKCIPDNDKCCRPELVCSRTHKWCKYVF-NH2; disulfide 2-17, 9-23, 16-30)	> 5000 nM	1400 nM
CC[C@H](C)[C@@H]1NC(=O)[C@@H]2CSSC[C@@H]3NC(=O)[C@H](C(C)C)NC(=O)[C@H](CC(C)C)NC(=O)[C@H](CC(N)=O)NC(=O)[C@@H]4CCCN4C(=O)[C@H](CCCNC(=N)N)NC(=O)[C@H](CSSC[C@H](NC(=O)[C@@H](N)CC(=O)O)C(=O)N[C@@H](CC(C)C)C(=O)NCC(=O)N[C@@H](Cc4ccccc4)C(=O)N[C@@H](CCCCN)C(=O)N[C@@H](CCCNC(=N)N)C(=O)N[C@@H](CCCCN)C(=O)N2)NC(=O)[C@H](CSSC[C@@H](C(=O)N[C@@H](CCCCN)C(=O)N[C@@H](Cc2ccc(O)cc2)C(=O)N[C@H](C(=O)N[C@@H](Cc2ccccc2)C(N)=O)C(C)C)NC(=O)[C@H](Cc2c[nH]c4ccccc24)NC(=O)[C@H](CCCCN)NC(=O)[C@H](Cc2cnc[nH]2)NC(=O)[C@H]([C@@H](C)O)NC(=O)[C@H](CCCNC(=N)N)NC(=O)[C@H](CO)NC3=O)NC(=O)[C@H](CCCCN)NC(=O)[C@H](CC(=O)O)NC(=O)[C@H](CC(N)=O)NC(=O)[C@H](CC(=O)O)NC(=O)[C@@H]2CCCN2C1=O (H-DCLGFKRKCIPDNDKCCRPNLVCSRTHKWCKYVF-NH2; disulfide 2-17, 9-23, 16-30)	> 5000 nM	> 5000 nM
CC[C@H](C)[C@@H]1NC(=O)[C@@H]2CSSC[C@@H]3NC(=O)[C@H](C(C)C)NC(=O)[C@H](CC(C)C)NC(=O)[C@H](CC(N)=O)NC(=O)[C@@H]4CCCN4C(=O)[C@H](CCCNC(=N)N)NC(=O)[C@H](CSSC[C@H](NC(=O)[C@@H](N)CC(=O)O)C(=O)N[C@@H](CC(C)C)C(=O)NCC(=O)N[C@@H](Cc4ccccc4)C(=O)N[C@@H](CCSC)C(=O)N[C@@H](CCCNC(=N)N)C(=O)N[C@@H](CCCCN)C(=O)N2)NC(=O)[C@H](CSSC[C@@H](C(=O)N[C@@H](CCCCN)C(=O)N[C@@H](Cc2ccc(O)cc2)C(=O)N[C@H](C(=O)N[C@@H](Cc2ccccc2)C(N)=O)C(C)C)NC(=O)[C@H](Cc2c[nH]c4ccccc24)NC(=O)[C@H](CCCCN)NC(=O)[C@H](Cc2cnc[nH]2)NC(=O)[C@H]([C@@H](C)O)NC(=O)[C@H](CCCNC(=N)N)NC(=O)[C@H](CO)NC3=O)NC(=O)[C@H](CCCCN)NC(=O)[C@H](CC(=O)O)NC(=O)[C@H](CCC(=O)O)NC(=O)[C@H](CC(=O)O)NC(=O)[C@@H]2CCCN2C1=O (H-DCLGFMRKCIPDEDKCCRPNLVCSRTHKWCKYVF-NH2; disulfide 2-17, 9-23, 16-30)	> 5000 nM	280 nM
CC[C@H](C)[C@@H]1NC(=O)[C@@H]2CSSC[C@@H]3NC(=O)[C@H](C(C)C)NC(=O)[C@H](CC(C)C)NC(=O)[C@H](CC(N)=O)NC(=O)[C@@H]4CCCN4C(=O)[C@H](CCCNC(=N)N)NC(=O)[C@H](CSSC[C@H](NC(=O)[C@@H](N)CC(=O)O)C(=O)N[C@@H](CC(C)C)C(=O)NCC(=O)N[C@@H](Cc4ccccc4)C(=O)N[C@@H](CCSC)C(=O)N[C@@H](CCCCN)C(=O)N[C@@H](CCCCN)C(=O)N2)NC(=O)[C@H](CSSC[C@@H](C(=O)N[C@@H](CCCCN)C(=O)N[C@@H](Cc2ccc(O)cc2)C(=O)N[C@H](C(=O)N[C@@H](Cc2ccccc2)C(N)=O)C(C)C)NC(=O)[C@H](Cc2c[nH]c4ccccc24)NC(=O)[C@H](CCCCN)NC(=O)[C@H](Cc2c[nH]cn2)NC(=O)[C@H]([C@@H](C)O)NC(=O)[C@H](CCCNC(=N)N)NC(=O)[C@H](CO)NC3=O)NC(=O)[C@H](CCCCN)NC(=O)[C@H](CC(=O)O)NC(=O)[C@H](CC(N)=O)NC(=O)[C@H](CC(=O)O)NC(=O)[C@@H]2CCCN2C1=O (H-DCLGFMKKCIPDNDKCCRPNLVCSRTHKWCKYVF-NH2; disulfide 2-17, 9-23, 16-30)	> 5000 nM	540 nM
